Data reported in ChEMBL document CHEMBL1156688, “Synthesis and biological activities of a series of 4,5-diaryl-3-hydroxy-2(5H)-furanones” (Eur J Med Chem, 2008).
pIC50: −log10 of the molar value.

Experiments:
[1] = target: Human immunodeficiency virus type 1 integrase (Human immunodeficiency virus 1, UniProt Q7ZJM1); experiment: Inhibition of HIV1 integrase
Summary of the method: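 Wild-type HIV-1 integrase (1 pmol) was tested in a 3′-processing reaction with 0.025 pmol labelled U5A/U5B double-stranded DNA substrate. Buffer was 20 mM Hepes pH 7.2, 10 mM MgCl2, 25 mM NaCl and 1 mM DTT. Oligonucleotides were gel-purified on 18% denaturing acrylamide/urea.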

[2] = Antioxidant activity assessed as inhibition of peroxynitrite-induced evans blue bleaching at 50 uM; type: functional; parameters: scale not given: the % may be the effect or the level left
Summary of the method: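 Room-temperature assay in 50 mM phosphate-buffered saline, pH 7.4, containing 0.1 mM diethylenetriaminepentaacetic acid, 90 mM NaCl and 5 mM KCl. Test compound, Evans Blue ([…] as printed) and peroxynitrite ([…] as printed) were mixed rapidly. Bleaching was read at 608 nm. Blanks held DMF alone or peroxynitrite degraded for 5 min.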

[3] = target: T1, Polyunsaturated fatty acid 5-lipoxygenase (Homo sapiens) (UniProt P09917); experiment: Inhibition of 5LOX in human whole blood assessed as inhibition of calcium ionophore A-stimulated 5-HETE production at 10 uM; type: tissue-based; parameters: scale not given: the % may be the effect or the level left
T1 sequence (whole entry): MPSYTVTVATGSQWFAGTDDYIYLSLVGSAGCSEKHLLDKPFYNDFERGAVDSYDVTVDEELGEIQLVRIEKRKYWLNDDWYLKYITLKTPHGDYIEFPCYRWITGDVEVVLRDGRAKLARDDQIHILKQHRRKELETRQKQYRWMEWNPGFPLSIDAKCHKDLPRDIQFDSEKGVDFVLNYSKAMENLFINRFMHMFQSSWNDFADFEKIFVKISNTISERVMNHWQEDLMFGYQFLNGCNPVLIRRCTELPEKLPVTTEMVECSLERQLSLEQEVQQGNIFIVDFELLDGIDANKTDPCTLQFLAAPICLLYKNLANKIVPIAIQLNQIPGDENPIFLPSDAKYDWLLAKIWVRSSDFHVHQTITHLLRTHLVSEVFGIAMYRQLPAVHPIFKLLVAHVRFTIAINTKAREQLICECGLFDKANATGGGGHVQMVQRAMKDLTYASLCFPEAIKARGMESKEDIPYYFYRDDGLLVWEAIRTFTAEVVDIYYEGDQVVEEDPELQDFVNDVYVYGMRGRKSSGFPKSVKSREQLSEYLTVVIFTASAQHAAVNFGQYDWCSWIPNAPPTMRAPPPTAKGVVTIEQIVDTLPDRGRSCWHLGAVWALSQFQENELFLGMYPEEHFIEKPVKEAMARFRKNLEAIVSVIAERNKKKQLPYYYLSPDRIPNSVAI
Summary of the method: (§1)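 Fresh heparinized blood from normal volunteers, in 1 mL aliquots, was preincubated 15 min at 37 °C with compound or DMSO vehicle. It was then stimulated with calcium ionophore A23187 for 30 min at 37 °C. Eicosanoids were extracted into ethyl acetate, dried under nitrogen and redissolved in mobile phase. 5-HETE was quantified by reversed-phase HPLC with UV detection.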

[4] = DPPH radical scavenging activity assessed as ratio of drug concentration to DPPH concentration producing 50% decrease in DPPH after 5 mins; type: functional
Summary of the method: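 DPPH decay was followed spectrophotometrically at 515 nm, read every 0.02 min, starting from about […] DPPH. ECR50 is the ratio of antioxidant to DPPH concentration giving a 50% fall in DPPH; the methods state 6 min of reaction. Trolox and ascorbic acid served as references.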

[5] = target: T1, Polyunsaturated fatty acid 5-lipoxygenase (Homo sapiens); experiment: Inhibition of 5LOX in human whole blood assessed as inhibition of calcium ionophore A-stimulated 5-HETE production at 100 uM; type: tissue-based; parameters: scale not given: the % may be the effect or the level left; summary of the method: as §1
[6] = target: Prostaglandin G/H synthase 1 (Homo sapiens) (UniProt P23219); experiment: Inhibition of COX1 at 100 uM
PC-3 [7] = experiment: Antiproliferative activity against human PC3 cells at 10 uM after 72 hrs by MTT assay; type: functional; conditions: PC-3, 72 h
Summary of the method: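 PC3 cells were grown in RPMI 1640 with 10% fetal calf serum at 37 °C under 5% CO2. They were plated at 1.8 × 10^4 cells/well and grown 3 days, then serum-starved 24 h to synchronize. Compounds were added in medium with less than 0.1% DMSO. Growth was estimated by colorimetric MTT after 72 h.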

PC-3 [8] = experiment: Antiproliferative activity against human PC3 cells after 72 hrs by MTT assay; conditions: PC-3, 72 h

Chain of Human immunodeficiency virus type 1 integrase (Q7ZJM1 whole entry): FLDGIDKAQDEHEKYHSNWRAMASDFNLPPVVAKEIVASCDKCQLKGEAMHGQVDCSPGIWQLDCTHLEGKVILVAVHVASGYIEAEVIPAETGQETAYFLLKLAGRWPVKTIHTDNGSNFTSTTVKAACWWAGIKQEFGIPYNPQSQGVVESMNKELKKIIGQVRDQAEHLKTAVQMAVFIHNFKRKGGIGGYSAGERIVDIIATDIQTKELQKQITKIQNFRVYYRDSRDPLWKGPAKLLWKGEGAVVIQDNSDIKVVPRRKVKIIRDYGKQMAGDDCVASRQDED

| pIC50 [1] | Activity [3] | Activity [5] | inhibition [6] | pIC50 (PC-3 [8]) | SMILES | Activity [2] | Ratio [4] | inhibition at 10 µM (PC-3 [7]) |
| --- | --- | --- | --- | --- | --- | --- | --- | --- |
| < 3.52 | 0% |  |  |  | O=C1OC(c2ccc(OCc3ccccc3)cc2)C(c2ccc(F)cc2)=C1O (configuration not stated) | 0% |  |  |
| < 3.52 | 0% | 16.4% | 16.4% |  | O=C1OC(c2ccc(F)cc2)C(c2ccc(O)cc2)=C1O (configuration not stated) | 46.5% | 0.27 |  |
| 4.66 | 0% | 11.6% |  |  | O=C1OC(c2cc(O)cc(O)c2)C(c2ccc(O)cc2)=C1O (configuration not stated) | 33.1% | 0.47 | 39% |
| 4.52 | 0% |  |  |  | O=C1OC(c2cc(OCc3ccccc3)cc(OCc3ccccc3)c2)C(c2ccc(F)cc2)=C1O (configuration not stated) | 0% |  |  |
| 4.04 | 0% | 10.7% |  |  | O=C1OC(c2cc(O)cc(O)c2)C(c2ccc(F)cc2)=C1O (configuration not stated) | 40.9% |  | 0% |
| < 3.52 | 32% |  |  |  | O=C1OC(c2cc(OCc3ccccc3)cc(OCc3ccccc3)c2)C(c2ccc(O)cc2)=C1O (configuration not stated) | 10.4% | 0.65 |  |
| 5.00 | 0% |  |  |  | O=C1OC(c2ccc(OCc3ccccc3)c(OCc3ccccc3)c2)C(c2ccc(F)cc2)=C1O (configuration not stated) | 0% |  |  |
| 5.04 | 35.4% | 79.5% |  |  | O=C1OC(c2ccc(O)c(O)c2)C(c2ccc(O)cc2)=C1O (configuration not stated) | 92% | 0.25 | 20% |
| < 3.52 | 0% |  |  |  | O=C1OC(c2ccc(OCc3ccccc3)cc2)C(c2ccc(O)cc2)=C1O (configuration not stated) | 0% | 0.3 |  |
| < 3.52 | 0% | 18.6% | 32.9% |  | O=C1OC(c2ccccc2)C(c2ccc(O)cc2)=C1O (configuration not stated) | 29.4% | 0.49 |  |
| 3.52 | 0% | 0% |  |  | O=C1OC(c2ccc(O)cc2)C(c2ccc(F)cc2)=C1O (configuration not stated) | 0% |  | 31% |
| 5.44 |  |  |  |  | O=C1OCC(c2ccc(O)cc2)=C1O |  |  |  |
| 6.00 | 12.7% |  |  |  | O=C1OC(c2ccc(OCc3ccccc3)c(OCc3ccccc3)c2)C(c2ccc(O)cc2)=C1O (configuration not stated) | 4.9% | 0.71 |  |
|  |  |  |  |  | O=C1O[C@H]([C@@H](O)CO)C(O)=C1O | 83.6% | 0.26 |  |
|  |  |  |  |  | Cc1c(C)c2c(c(C)c1O)CCC(C)(C(=O)O)O2 (configuration not stated) | 90% | 0.26 |  |
| 3.66 | 0% | 27.8% |  |  | O=C1OC(c2ccc(O)cc2)C(c2ccc(O)cc2)=C1O (configuration not stated) | 44.9% | 0.32 | 0% |
|  |  |  |  | 4.32 | Cc1ccc(-c2cc(C(F)(F)F)nn2-c2ccc(S(N)(=O)=O)cc2)cc1 [CELECOXIB] |  |  |  |
